According to ChEMBL document CHEMBL1127855, “Antitumor agents. 144. New gamma-lactone ring-modified arylamino etoposide analogs as inhibitors of human DNA topoisomerase II” (1994):

Legend:
[1] = target: DNA topoisomerase II (Homo sapiens) (UniProt P11388+Q02880); assay: Inhibition of human DNA topoisomerase II activity; assay type: protein assay
Summary of the method: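 Each compound was tested in triplicate at 5, 10, 25, 50 and 100 µM. ID50 was set from the degree of inhibition seen at these concentrations.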

KB = assay: Cytotoxicity against KB-ATCC cell lines after a 3-day incubation; assay type: functional; settings: Homo sapiens, 72 h, read-out: ID50 (the source's name)
Summary of the method: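 KB-ATCC cells were incubated with compound for 3 days. The read-out was cell number, and ID50 was taken as the concentration giving a 50% reduction.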

Nucleic Acid = assay: Percent of cellular protein-DNA complex formation at concentration of 20 uM; assay type: functional; settings: Homo sapiens

Compound | ID50 [1] [µM] | IC50 (KB) [µM] | Complex formation (Nucleic Acid) [%]
COc1cc([C@@H]2c3cc4c(cc3[C@@H](Nc3ccccc3)[C@H]3COC[C@H]23)OCO4)cc(OC)c1O | 50 | 2.6 | 139
COc1cc([C@@H]2c3cc4c(cc3[C@@H](Nc3ccc(F)cc3)[C@H]3COC(=O)[C@H]23)OCO4)cc(OC)c1O | – | 0.24 | 213
COc1cc([C@@H]2c3cc4c(cc3[C@@H](O[C@@H]3O[C@@H]5CO[C@@H](C)O[C@H]5[C@H](O)[C@H]3O)[C@H]3COC(=O)[C@H]23)OCO4)cc(OC)c1O [ETOPOSIDE] | – | 0.2 | 100

Continued, in another order:

ID50 [1] [µM] | Compound | IC50 (KB) [µM] | Complex formation (Nucleic Acid) [%]
50 | COc1cc([C@@H]2c3cc4c(cc3[C@@H](Nc3ccc(F)cc3)[C@H]3CO[C@@H](O)[C@H]23)OCO4)cc(OC)c1O | 2.2 | 87
50 | COc1cc([C@@H]2c3cc4c(cc3[C@@H](Nc3ccc(F)cc3)[C@H]3COC[C@H]23)OCO4)cc(OC)c1O | 4.1 | 125
100 | COc1cc([C@@H]2c3cc4c(cc3[C@@H](Nc3ccccc3)[C@H]3CO[C@@H](OC)[C@H]23)OCO4)cc(OC)c1O | 5.5 | 96
> 100 | COc1cc([C@@H]2c3cc4c(cc3[C@@H](Nc3ccc(F)cc3)[C@H]3CO[C@@H](OC)[C@H]23)OCO4)cc(OC)c1O | 5.5 | 66
